Results reported in ChEMBL document CHEMBL5150043, “Discovery of Anthranilic Acid Derivatives as Difluoromethylornithine Adjunct Agents That Inhibit Far Upstream Element Binding Protein 1 (FUBP1) Function” (J Med Chem, 2022).

Columns and labels:
[1] = test system: CHO-K1; assay: Cytotoxicity against chinese hamster CHO-K1 cells assessed as decrease in cell viability measured after 48 hrs by ATPlite assay; format: toxicity, cell-based, Cricetulus griseus; details: cho-k1, 48 h
Outline: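 CHO-K1 cells dosed alone in 384-well format in parallel with Assays 1 and 2; MTC taken as highest concentration giving ≥90% relative growth versus untreated control; typical error ±10% (n = 3).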

[2] = test system: CHO-K1; assay: Inhibition of spermidine uptake in chinese hamster CHO-K1 cells assessed as decrease in cell growth by measuring cellular ATP content measured after 48 hrs in presence of DFMO and spermidine by ATPlite assay; details: Cricetulus griseus, CHO-K1, 48 h
[3] = Inhibition of spermidine uptake chinese hamster CHO-K1 cells assessed as decrease in cell growth by measuring cellular ATP content measured after 48 hrs in presence of DFMO and spermidine by ATPlite assay; format: functional, cell-based; details: Cricetulus griseus, CHO-K1, 48 h
[4] = test system: L3.6pl; assay: Cytotoxicity against human L3.6pl cells assessed as cell viability measured after 72 hrs by ATPlite assay; format: toxicity, cell-based
Outline: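 L3.6pl human pancreatic cancer cells in 96-well format were exposed to compound alone for 72 h. Growth was expressed relative to an untreated control. MTC is the highest concentration with relative growth still >90%. […] Data come from two or more experiments, each run in triplicate (n ≥ 6).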

[5] = Cytotoxicity against human L3.6pl cells assessed as inhibition of cell growth measured after 72 hrs by ATPlite assay; format: toxicity, cell-based

| Structure (SMILES) | MTC [1] [µM] | EC50 [2] [µM] | EC50 [3] [µM] | MTC [4] [µM] | IC50 at 72 h [5] [µM] |
| --- | --- | --- | --- | --- | --- |
| O=C(Nc1ccc(N2CCN(c3ccccc3F)CC2)c(C(=O)O)c1)c1ccc(Cl)cc1 | > 40 | > 40 | – | – | – |
| COc1ccccc1C(=O)Nc1ccc(N2CCN(c3cccc(C)c3C)CC2)cc1C(=O)O | 28 | 23 | 2 | 8 | 22.9 |
| CCN(CC)C(=O)CN1CCN(c2ccc(NC(=O)c3ccc(OC)cc3)c(C(=O)O)c2)CC1 | 28 | > 40 | > 40 | – | – |
| COc1ccc(C(=O)Nc2ccc(N3CCCN(c4ncccn4)CC3)cc2C(=O)O)cc1 | > 40 | – | 12 | 25 | > 30 |
| COC(=O)c1cc(N2CCN(c3cc(Cl)ccc3C)CC2)ccc1NC(=O)c1ccc(OC)cc1OC | > 40 | > 40 | > 40 | – | – |
| COc1ccccc1C(=O)Nc1ccc(N2CCC(c3ccccc3)CC2)cc1C(=O)O | > 40 | 21 | 18 | 9 | 46.3 |
| Cc1ccc(C(=O)Nc2ccc(N3CCN(c4cc(Cl)ccc4C)CC3)c(C(=O)O)c2)cc1 | 12 | 5 | – | – | – |
| COCCNC(=O)CN1CCN(c2ccc(NC(=O)c3ccc(OC)cc3)c(C(=O)O)c2)CC1 | > 40 | > 40 | – | – | – |
| COc1ccccc1N1CCN(c2ccc(NC(=O)c3ccccc3-c3cccs3)cc2C(=O)O)CC1 | > 40 | 27 | > 40 | – | – |
| COc1ccc(C(=O)Nc2ccc(N3CCC(c4cccc(C)c4)C3)cc2C(=O)O)cc1 (centres undefined) | > 40 | > 40 | > 40 | 25 | 39.9 |
| COc1ccc(C(=O)Nc2ccc(N3CCN(c4cc(Cl)ccc4C)CC3)c(C(=O)O)c2)cc1 | 14 | 5 | – | – | – |
| COc1ccc(N2CCN(c3ccc(NC(=O)C4CCCCC4)cc3C#N)CC2)cc1 | 17 | 23 | > 40 | – | – |
| Cc1cccc(N2CCN(c3ccc(NC(=O)c4cccc(Cl)c4)c(C(=O)O)c3)CC2)c1C | 10 | 8 | – | – | – |
| COc1ccccc1C(=O)Nc1ccc(CN2CCN(c3ccccn3)CC2)cc1C(=O)O | > 40 | > 40 | > 40 | 10 | > 10 |
| COc1ccccc1C(=O)Nc1ccc(N2CCN(CCCc3ccccc3)CC2)cc1C(=O)O | > 40 | > 40 | > 40 | 10 | > 10 |
| COc1ccc(C(=O)Nc2ccc(N3CCN(c4cccc(C)c4)CC3)cc2C(=O)O)cc1 | 22 | 16 | > 40 | – | – |
| COC(=O)c1cc(N2CCN(c3cc(Cl)ccc3C)CC2)ccc1NC(=O)c1ccccc1OC | > 40 | > 40 | > 40 | – | – |
| COC(=O)c1cc(N2CCN(c3cc(Cl)ccc3C)CC2)ccc1NC(=O)c1ccc(OC)cc1 | > 40 | > 40 | > 40 | – | – |
| Cc1ccc(C)c(N2CCN(c3ccc(N4C(=O)CC(c5ccccc5)C4=O)cc3[N+](=O)[O-])CC2)c1 (centres undefined) | 32 | 27 | – | – | – |
| Cc1ccccc1C(=O)Nc1ccc(N2CCN(c3cc(Cl)ccc3C)CC2)c(C(=O)O)c1 | > 40 | > 40 | > 40 | – | – |
| Cc1ccc(C)c(N2CCN(c3ccc(NC(=O)c4ccc(Cl)cc4)cc3C(=O)O)CC2)c1 | > 40 | > 40 | – | – | – |
| COc1ccc(CC(=O)Nc2ccc(N3CCN(c4cc(Cl)ccc4C)CC3)cc2C(=O)O)cc1 | 24 | 25 | 32 | – | – |
| COc1ccccc1C(=O)Nc1ccc(N2CCN(c3ccccn3)CC2)cc1 | 14 | > 40 | > 40 | 10 | > 10 |

| Structure (SMILES) | MTC [1] [µM] | EC50 [2] [µM] | EC50 [3] [µM] | MTC [4] [µM] | IC50 at 72 h [5] [µM] |
| --- | --- | --- | --- | --- | --- |
| COc1ccccc1N1CCN(c2ccc(NC(=O)c3ccccc3)cc2C(=O)O)CC1 | > 40 | > 40 | – | – | – |
| COc1ccc(C(=O)Nc2ccc(N3CCN(c4cccc(Cl)c4)CC3)cc2C(=O)O)cc1 | 20 | 17 | – | – | – |
| COC(=O)c1cc(CN2CCN(c3ccccn3)CC2)ccc1NC(=O)c1ccccc1OC | > 20 | > 20 | > 20 | – | – |
| COc1ccccc1C(=O)Nc1ccc(N2CCN(Cc3ccccc3)CC2)cc1C(=O)O | > 40 | > 40 | > 40 | 10 | > 10 |
| Cc1ccc(CC(=O)Nc2ccc(N3CCN(c4ccccc4Cl)CC3)cc2C(=O)O)cc1 | > 40 | 32 | 16 | – | – |
| COc1ccc(C(=O)Nc2ccc(N3CCN(C4CCCCC4)CC3)cc2C(=O)O)cc1 | > 40 | > 40 | – | – | – |
| COc1ccc(C(=O)Nc2ccc(N3CCN(c4ccccc4F)CC3)cc2C(=O)O)cc1 | 25 | 33 | – | – | – |
| Cc1cccc(N2CCN(c3ccc(NC(=O)c4ccccc4Cl)c(C(=O)O)c3)CC2)c1C | 26 | 22 | – | – | – |
| COc1ccc(C(=O)Nc2ccc(N3CCN(c4ccccc4)CC3)cc2C(=O)O)cc1 | 17 | 15 | > 40 | – | – |
| COc1ccc(C(=O)Nc2ccc(N3CCN(c4cc(Cl)ccc4C)CC3)cc2C(=O)O)c(OC)c1 | > 40 | > 40 | > 40 | 40 | 61.6 |
| COc1ccc(C(=O)Nc2ccc(N3CCN(c4ccc(C(C)=O)cc4)CC3)cc2C(=O)O)cc1 | 20 | 21 | > 40 | – | – |
| Cc1cccc(N2CCN(c3ccc(NC(=O)c4ccccc4F)cc3C(=O)O)CC2C)c1 (centres undefined) | > 40 | > 40 | – | – | – |
| CCOC(=O)N1CCN(c2ccc(NC(=O)c3ccc(OC)cc3)c(C(=O)O)c2)CC1 | 34 | > 40 | > 40 | – | – |
| COc1ccccc1N1CCN(c2ccc(N3C(=O)CCC3=O)cc2[N+](=O)[O-])CC1 | 27 | 30 | – | – | – |
| COc1ccccc1N1CCN(c2ccc(NC(=O)c3ccccc3Cl)c(C(=O)O)c2)CC1 | 36 | 26 | 16 | – | – |
| O=C(Nc1ccc(N2CCN(C3CCCCC3)CC2)cc1C(=O)O)c1ccc(F)cc1 | > 40 | > 40 | – | – | – |
| COc1ccc(C(=O)Nc2ccc(N3CCC(N4CCCCC4)CC3)cc2C(=O)O)cc1 | > 40 | > 40 | – | – | – |
| COc1ccc(C(=O)Nc2ccc(N3CCN(c4ccc(OC)cc4)CC3)cc2C(=O)O)cc1 | > 40 | > 40 | > 40 | – | – |
| CCOc1ccccc1N1CCN(c2ccc(NC(=O)c3ccc(OC)cc3)c(C(=O)O)c2)CC1 | 37 | 20 | – | 10 | > 20 |
| COc1ccccc1C(=O)Nc1ccc(N2CCN(Cc3ccccn3)CC2)cc1C(=O)O | > 40 | 10 | – | 10 | > 100 |
| COc1ccccc1C(=O)Nc1ccc(N2CCN(c3ccccn3)CC2)cc1C(=O)O | 21 | – | 4 | 2 | > 100 |
| COc1ccc(C(=O)Nc2ccc(N3CCC(C(N)=O)CC3)cc2C(=O)O)cc1 | 22 | > 40 | > 40 | – | – |
